Screening results (PubChem BioAssay)
Shn3 inh set2 = Schnurri-3 reporter inhibition in Clone20 osteoblasts; Clone20 osteoblast Shn3 3'UTR firefly luciferase, 24 h; inhibition, % at 12.5 µM; 360,000 tested, 0.52% active; AID 588674;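 active means mean inhibition of at least 75% with every replicate also reaching 75%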;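 further: 0% = median of neutral control wells and 100% = pilot-screen positive control compound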
PAX8 reporter = PAX8 transcriptional activity inhibition; RMG-I TPO-luciferase reporter, SteadyGlo, 24 h; inhibition, % at 12.6 µM; 360,000 tested, 1.2% active; AID 652154;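 active means mean replicate inhibition at least 60% with every replicate also reaching 60%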;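 further: luciferase light reporting Pax8 driven TPO promoter activity; plate controls were median of neutral control wells for no effect and mitoxantrone controls for full effect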
aSyn UTR inh = 5' untranslated region of α-synuclein, MLPCN primary screen; alpha-synuclein 5'UTR reporter, inhibitor activity; inhibition, % (tested at 7.5 µM); 300,000 tested, 0.82% active; AID 1813; in the data active means inhibition above about 60%;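 further: H4 neuroglioblastoma cells stably carrying SNCA 5'UTR luciferase fusion; 0% = DMSO wells and 100% = positive control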
FN deposition inh = fibronectin deposition inhibition; AH1F fibroblasts, Alexa488-fibronectin deposition fluorescence, overnight; inhibition, % at 12.6 µM; 350,000 tested, 0.086% active;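 active means mean inhibition across replicates of 30% or more, regardless of how many single replicates reach that level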;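 further: positive control wells lacked labelled fibronectin entirely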
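Material: AH1F fibroblasts assembling fluorescent fibronectin matrix; amount: 10000 AH1F cells/well; medium: DMEM, 2% serum; reagent: Alexa488-fibronectin, 24 nM final in well; dosing: single compound dose, delivered by pin transfer; incubation: 1 h adhesion, overnight exposure; detection: fluorescence after three HBSS washes, excitation 485 nm, emission 525 nm; measure: fibronectin deposition inhibition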
EWS-Fli block = blocks EWS/Fli oncoprotein-driven transcription; AID 651661; A673 NR0B1-luciferase reporter, viability-normalised; 350,000 tested, 0.67% active; inhibition, % at 12.6 µM;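 active means mean inhibition of at least 50% after viability correction, with every replicate also passing that limit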;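 further: firefly luciferase signal divided by Alamar Blue viability fluorescence both relative to DMSO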
EBV LMP1 NFkB = reduces LMP1-driven NF-kappaB luciferase signal | LMP1-induced NF-kappaB luciferase reporter cells, luminescence | inhibition, % at 12.5 µM | 350,000 tested, 0.69% active | AID 504558; in the data active means inhibition above about 41%;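 further: 0% = neutral control wells and 100% = reference inhibitor control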
* hit, by the source's call; · = no result shown. Shown are actives, neighbours in structure and some others; about 2.1% of the full set was active somewhere.

SMILES	Shn3 inh set2	PAX8 reporter	aSyn UTR inh	FN deposition inh	EWS-Fli block	EBV LMP1 NFkB
O=C(N/N=C/c1cccc(O)c1)c1ccc2c(c1)OCCO2	-23.2	7.0	14.9	17.7	1.5	64.2*
CCCCCC(=O)NC(=S)Nc1ccc(Br)cc1C	-52.3	13.9	-3.2	-8.2	17.7	43.5*
Cn1nnnc1Sc1ncnc2scc(-c3ccc(F)cc3)c12	92.7*	108.1*	-88.9	·	·	70.6*
COc1cc(OC)c(OC)cc1/C=C1\CC(C)C/C(=C\c2cc(OC)c(OC)cc2OC)C1=O (stereo unspecified)	93.6*	74.1*	-20.1	16.9	5.3	19.3
COc1ccc(O)c(/C=N/Nc2nc(Nc3ccccc3)nc(-n3nc(C)cc3C)n2)c1	64.8	·	22.9	·	·	62.0*
O=C(Cc1ccccc1)N1CC[C@@H]2[C@H]1c1cc(-c3ccccc3)ccc1N[C@@H]2CO	·	62.4*	·	1.1	12.4	·
CCNC(=O)C[C@H]1CC[C@@H]2[C@@H](COc3ccc(NC(=O)Cc4cccs4)cc3C(=O)N2C)O1	·	-5.1	·	-3.7	2.1	·
C=CC(=O)N=c1sc2ccccc2n1-c1ccccc1	9.6	92.4*	69.7*	-6.6	3.7	-12.4
CCOc1ccc(NC(=O)Cn2cc(C(=O)CC)c3ccccc32)cc1	2.0	·	0.7	·	·	70.9*
COc1cccc(-c2nc(-c3ccccn3)no2)c1	·	70.1*	104.1*	2.1	·	·
O=C(c1noc2c1CCCC2)N1CCCCC1	-15.1	·	-22.9	·	5.0	68.2*
CCn1c2ccccc2c2cc(/C=N/n3c(-c4cc(C)[nH]n4)n[nH]c3=S)ccc21	5.2	24.6	2.3	-1.2	19.0	87.0*
COC(=O)[C@@H]1[C@@H](CO)[C@@H]2Cn3c(cccc3=O)[C@@H]2N1C(=O)C1CCCCC1	·	·	·	·	-6.8	·
CCCNC(=O)Nc1ccc2c(c1)C(=O)N(C)C[C@@H](OC)[C@H](C)CN(Cc1ccccc1)[C@@H](C)CO2	·	·	·	-17.1	-2.2	·
C[C@@H]1CCCCO[C@@H](CN(C)S(=O)(=O)c2ccccc2)[C@H](C)CN([C@@H](C)CO)C(=O)c2cc(NC(=O)CCCN(C)C)ccc2O1	·	-18.6	·	-5.1	-7.6	·
O=C(Nc1ccc2c(c1)OCO2)NC1(C(F)(F)F)Oc2ccccc2O1	-8.1	·	-96.2	-5.9	·	-8.0
COc1ccc(C(=O)c2c(C(F)(F)F)oc3c2C(=O)c2ccccc2C3=O)cc1OC	89.0*	·	111.2*	·	·	24.0
C[C@@H]1CN([C@H](C)CO)C(=O)c2cccc(NC(=O)C3CCCCC3)c2O[C@H]1CN(C)C(=O)Nc1ccccc1	·	-2.7	·	·	-1.8	·
CCOc1ccc(NC(=O)Nc2cc(OCC(F)(F)F)cc(OCC(F)(F)F)c2)cc1	63.8	87.2*	0.5	-7.7	16.9	-0.2
COCC(=O)Nc1ccc2c(c1)[C@@H]1C[C@@H](CC(=O)N3CCOCC3)O[C@@H](CO)[C@@H]1O2	·	-17.9	·	-9.4	-0.3	·
CCc1ccc(N=CC23c4ccccc4C(c4ccccc42)C2C(=O)N(c4ccc(OC)cc4)C(=O)C23)cc1 (stereo unspecified)	15.6	19.9	-1.8	1.5	·	14.0
CCOc1ccc2c(c1)C(C)=CC(C)(C)N2S(=O)(=O)c1ccc(C)cc1	78.5	82.1*	103.2*	-45.6	24.0	20.5
Fc1ccc(CSc2ccc(-c3ccco3)nn2)cc1	-75.6	131.4*	-153.3	-5.1	-97.0	-14.6
CN1Cc2c(N3CCOCC3)nc3sc(C(=O)c4ccc(Br)cc4)c(N)c3c2CC1(C)C	·	-27.9	104.7*	6.9	18.7	·
CC1(C)C2CCC1(C)C(OCC[N+](C)(C)CC(=O)OC1CCCCC1)C2 (stereo unspecified)	65.5	50.8	4.3	-11.1	14.7	68.3*
